Compound activity deposited in PubChem by Broad Institute.
This is a sample that favours compounds with a hit; in the whole collection about 5.8% have one here.
T cruzi growth-1 = T. cruzi intracellular proliferation inhibitors, primary screen, cell-based, beta-gal Tulahuen parasites, NIH3T3 host, luminescence; T. cruzi beta-gal in NIH3T3, GalScreen luminescence, 90 h; inhibition, % at 8.34 µM; actives 5.9% (n = 77,000);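 active = mean inhibition above about 93%, with at least 55% of replicates each passing it, limit read from the data, passing the limit was not always enough; inconclusive = only one of those two conditions holds; inactive = neither condition holds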
KDM4C inh = inhibitors of GASC-1 (KDM4C) histone demethylase, primary screen, biochemical, single concentration HTS | Lysine-specific demethylase 4C (Homo sapiens), Q9H3R0 | GST-KDM4C 2-372, H3K9me3 peptide, LANCE TR-FRET | inhibition, % at 12.5 µM | actives 0.15% (n = 96,000) | AID 720574, 2013;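 active = mean replicate inhibition above about 25%, with at least 55% of replicates also reaching it, limit read from the data, passing the limit was not always enough; inconclusive = only one of those two conditions met; inactive = neither condition met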
Target sequence (Q9H3R0 2-372 limits assumed): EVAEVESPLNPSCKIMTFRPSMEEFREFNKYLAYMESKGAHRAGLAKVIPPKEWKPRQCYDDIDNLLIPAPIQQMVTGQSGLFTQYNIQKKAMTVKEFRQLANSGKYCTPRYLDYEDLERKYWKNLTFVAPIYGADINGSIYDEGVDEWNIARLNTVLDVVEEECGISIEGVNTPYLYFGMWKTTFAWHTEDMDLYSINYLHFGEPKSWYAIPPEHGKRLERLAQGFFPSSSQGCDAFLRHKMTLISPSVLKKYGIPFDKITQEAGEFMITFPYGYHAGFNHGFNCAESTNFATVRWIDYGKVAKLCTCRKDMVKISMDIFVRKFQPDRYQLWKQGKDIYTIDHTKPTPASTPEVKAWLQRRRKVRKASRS
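Material: N-terminal GST-fused human GASC-1 (KDM4C) fragment, residues 2-372. Input: 10 nM enzyme. Incubation: enzyme reaction 30 min, then detection 60 min, both room temperature. Doses: one test concentration per compound. Read-out basis: inhibition from TR-FRET ratio decrease. Detection: LANCE TR-FRET, excitation 340 nm, emissions 618 and 671 nm.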
Pf Dd2 inh = P. falciparum Dd2 growth inhibitors, primary screen, SYBR Green fluorescence, single dose replicates; activity change, % at 10 µM; actives 2.3% (n = 94,000); 72 h; active compounds read low; in the data active = activity change below about -80%; inconclusive = no clear call, values can overlap the other calls
IDH1 R132H inh = inhibitors of IDH1 R132H reductase, primary screen, biochemical, plate reader, single point; actives 0.18% (n = 70,000); inhibition, % at 10 µM; Isocitrate dehydrogenase [NADP] cytoplasmic (Homo sapiens), O75874; AID 624101, 2012; diaphorase/resazurin fluorescence, 60 min; in the data active = inhibition above about 34%; inconclusive = no clear call, values can overlap the other calls; inactive = below about 11%;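 also: 0% = DMSO and 100% = no enzyme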
Target sequence (O75874 whole entry R132H): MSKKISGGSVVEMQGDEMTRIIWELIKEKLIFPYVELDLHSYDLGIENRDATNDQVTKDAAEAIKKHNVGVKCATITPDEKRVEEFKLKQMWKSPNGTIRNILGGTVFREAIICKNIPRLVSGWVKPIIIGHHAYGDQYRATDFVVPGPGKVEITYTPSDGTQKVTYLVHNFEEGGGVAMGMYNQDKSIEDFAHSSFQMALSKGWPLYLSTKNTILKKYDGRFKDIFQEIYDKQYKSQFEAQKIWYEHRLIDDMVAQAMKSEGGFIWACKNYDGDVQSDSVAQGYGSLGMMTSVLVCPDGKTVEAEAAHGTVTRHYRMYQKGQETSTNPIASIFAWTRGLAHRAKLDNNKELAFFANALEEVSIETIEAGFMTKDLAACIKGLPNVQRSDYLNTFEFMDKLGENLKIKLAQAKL
T cruzi growth-2 = T. cruzi intracellular proliferation inhibitors, confirmation, cell-based, NIH3T3 host, beta-gal parasite, luminescence, cherry-pick; shares compounds with T cruzi growth-1; T. cruzi beta-gal in NIH3T3, GalScreen luminescence, 90 h; inhibition, % at 8.35 µM; actives 72% (n = 5,600);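 active = mean replicate inhibition above about 95% and at least 55% of replicates individually reaching it, limit read from the data; inconclusive = only one of the two criteria is met; inactive = neither criterion is met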
T cruzi growth-3 = inhibitors of intracellular T. cruzi replication, confirmation, NIH3T3 host cells, beta-gal parasites, cherry-pick, set 2; shares compounds with T cruzi growth-1; T. cruzi beta-gal in NIH3T3, GalScreen luminescence, 90 h; inhibition, % at 2.09 µM; actives 21% (n = 5,600); AID 651740, 2012;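 active = mean inhibition above about 95%, with at least 55% of replicates also reaching it, limit read from the data; inconclusive = meets just one of the two conditions; inactive = meets neither condition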;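 also: plate controls were neutral control median for no effect and positive control median for full effect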
NIH3T3 tox = cytotoxicity in mouse NIH/3T3 fibroblasts, confirmation, cytotoxicity control for T. cruzi proliferation inhibitor project, cell-based, cherry-pick, single point | shares compounds with T cruzi growth-1 | NIH/3T3 viability, CellTiter-Glo ATP luminescence, 90 h | cytotoxicity (signal decrease), % at 8.35 µM | actives 14% (n = 5,600);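 active = mean signal decrease across replicates above about 35% based on untreated-well scatter, with enough replicates individually passing, limit read from the data; inconclusive = no rule stated though some were filed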;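 also: 0% = median of neutral control wells and 100% = median of positive control wells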
3T3 cytotox 2 = NIH/3T3 fibroblast cytotoxicity, confirmation, cytotoxicity control, cell-based, cherry-pick, single point, set 2; NIH/3T3 viability, CellTiter-Glo ATP luminescence, 90 h; actives 56% (n = 5,600); inhibition, % at 24.9 µM; shares compounds with T cruzi growth-1;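 active = mean loss of cell viability signal at or above a set limit, and enough replicates individually reaching it; inconclusive = meets only the mean limit or only the replicate share; inactive = meets neither condition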;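 also: 0% = median of neutral control wells and 100% = median of positive control wells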
The depositor's hits bear a star; ? = inconclusive; . = not tested or not shown.

SMILES | T cruzi growth-1 | KDM4C inh | Pf Dd2 inh | IDH1 R132H inh | T cruzi growth-2 | T cruzi growth-3 | NIH3T3 tox | 3T3 cytotox 2
O=C(Nc1ccccc1F)N1CCCCN2[C@H](CO)[C@@H](c3ccc(/C=C/c4ccccc4)cc3)[C@@H]2C1 | 111.5* | -2.2 | -9.5 | . | 98.3* | 101.1* | 12.5 | 104.8*
C[C@@H]1CN([C@H](C)CO)C(=O)c2cc(NS(=O)(=O)c3ccccc3)ccc2O[C@@H]1CN(C)Cc1ccc(Oc2ccccc2)cc1 | 47.4 | -2.2 | 18.2 | 0.3 | . | . | . | .
C[C@H](CO)N1C[C@H](C)[C@H](CN(C)C(=O)Nc2ccc(C(F)(F)F)cc2)OCCCC[C@H](C)Oc2ccc(NC(=O)c3ccncc3)cc2C1=O | 107.4* | 0.0 | -67.8 | . | 108.7* | 99.1* | 22.6 | 37.2*
COc1cccc(-c2ccc3c(c2)[C@H]2[C@H](CCN2C(=O)C2CCOCC2)[C@@H](CO)N3)c1 | 116.2* | -1.4 | 0.1 | . | 104.8* | 73.2 | -4.6 | -0.8
Cc1c(Cl)cccc1NC(=O)CSC1CC(=O)N(c2ccccc2)C1=O (stereo not given) | . | . | . | -0.3 | . | . | . | .
CCC(=O)N1CCCCN2[C@H](C1)[C@H](c1ccc(C#Cc3ccccc3F)cc1)[C@@H]2CO | ? | -0.5 | -18.5 | . | 74.0 | 29.2 | 40.2* | 94.8*
CN(C)C(=O)c1ccc(-c2ccc([C@@H]3[C@H](CO)N4CCCCN(C(=O)C5CCC5)C[C@@H]34)cc2)cc1 | 105.9* | . | 12.2 | . | 103.0* | ? | 16.3 | 13.5
COc1ccccc1S(=O)(=O)N1CC[C@@H]2[C@H]1c1cc(-c3cccc(C#N)c3)ccc1N(C)[C@H]2CO | 106.2* | -0.9 | 22.2 | . | 104.8* | 62.9 | ? | 33.4*
CO[C@@H]1CN(C)C(=O)c2cc(NC(=O)c3ccccc3F)ccc2OC[C@H](C)N(C(=O)c2ccccc2F)C[C@@H]1C | 102.2* | 0.6 | -83.0* | 0.3 | 76.3 | -3.6 | -7.9 | 39.8*
CN1C(=O)c2cc(NC(=O)c3ccc(F)c(F)c3)ccc2OC[C@@H]2O[C@H](CC(=O)N[C@H]3CCN(Cc4ccccc4)C3)CC[C@H]21 | 111.3* | 1.1 | . | . | 98.7* | 57.5 | -14.5 | -11.5
COc1ccc(-c2ccc([C@H]3[C@@H](C#N)N(C(=O)c4cccc(F)c4)[C@H]3CO)cc2)cc1 | 93.5 | -1.9 | -15.9 | . | . | . | . | .
COc1ccc(S(=O)(=O)Nc2ccc3c(c2)C(=O)N([C@@H](C)CO)C[C@H](C)[C@@H](CN(C)S(=O)(=O)c2cccs2)OCCCC[C@@H](C)O3)cc1 | 109.3* | -0.2 | -73.9 | -0.2 | 103.3* | 60.0 | -6.6 | 5.6
Cc1ccc(S(=O)(=O)Nc2ccc3c(c2)C(=O)N([C@@H](C)CO)C[C@@H](C)[C@H](CN(C)S(=O)(=O)c2ccc(F)cc2)OCCCC[C@H](C)O3)cc1 | 121.3* | 0.2 | -35.7 | -1.0 | 109.9* | 41.2 | 2.3 | 1.8
CCCN1[C@H](C(=O)N[C@@H](C)c2ccccc2)[C@@H](CO)[C@@H]2Cn3c(ccc(-c4ccccc4)c3=O)[C@@H]21 | ? | 7.6 | -1.1 | . | 103.7* | 53.4 | 2.3 | 51.8*
C[C@@H]1CN([C@H](C)CO)C(=O)c2cc(C3=CCCC3)cnc2O[C@H]1CN(C)C(=O)Nc1ccc(F)cc1 | 46.0 | 3.3 | 1.1 | . | . | . | . | .
O=S(=O)(c1cccs1)N1CCCCN2[C@@H](CO)[C@@H](c3ccc(C4=CCCCC4)cc3)[C@@H]2C1 | 75.8 | . | -63.3 | . | . | . | . | .
O=C(C[C@H]1CC[C@H]2[C@@H](COC[C@@H](O)CN2C(=O)Nc2cccc(Cl)c2)O1)N1CCCCC1 | 13.2 | 1.7 | 5.8 | . | . | . | . | .
C[C@@H]1CN([C@H](C)CO)C(=O)c2cc(NS(=O)(=O)c3ccc(Cl)cc3)ccc2O[C@@H](C)CCCCO[C@@H]1CN(C)C(=O)C1CCCCC1 | ? | -0.9 | -55.3 | 1.1 | 99.7* | 76.1 | 8.6 | 80.4*
Cc1noc(C)c1S(=O)(=O)Nc1ccc2c(c1)C(=O)N([C@@H](C)CO)C[C@H](C)[C@@H](CN(C)Cc1ccc(C(F)(F)F)cc1)OCCCC[C@@H](C)O2 | 98.0* | 1.9 | -7.9 | 3.8 | ? | ? | 18.3 | 105.1*
CCn1c(SCC(=O)Nc2ccccc2C(F)(F)F)nnc1-c1ccc(N)cc1 | . | . | . | 0.5 | . | . | . | .
N#Cc1c(NC(=O)CSc2ncccn2)sc2c1CCCC2 | . | . | . | 0.3 | . | . | . | .
O=C(CCn1c(=S)[nH]c2c(sc3ccccc32)c1=O)NC1CCCCC1 | . | . | . | 0.1 | . | . | . | .
C[C@@H]1CCCCO[C@H](CN(C)C)[C@@H](C)CN([C@H](C)CO)C(=O)c2cc(NC(=O)Nc3cccc4ccccc34)ccc2O1 | 69.0 | 5.4 | 23.3 | . | . | . | . | .
CCCCCCCCCCCCC/C=C/C(O)C(CO)NC(C)=O (stereo not given) | . | . | . | 0.2 | . | . | . | .
O=[N+]([O-])c1ccc(N2CCN(S(=O)(=O)c3ccc(F)cc3)CC2)cc1NCc1cccnc1 | . | . | . | 5.5 | . | . | . | .
C[C@@H]1CN([C@@H](C)CO)C(=O)Cc2cc(NS(=O)(=O)c3cccs3)ccc2O[C@H]1CN(C)Cc1ccc(C(=O)Nc2ccccc2N)cc1 | 20.9 | -0.3 | -23.0 | 0.4 | . | . | . | .
Cc1cccc(-c2ccc([C@@H]3[C@@H](CO)N4CCCCN(C(=O)c5cccnc5)C[C@@H]34)cc2)c1 | 100.1* | -1.1 | -6.6 | . | 32.3 | -7.4 | 2.0 | 19.1
CN(C)C(=O)c1ccc(-c2ccc([C@@H]3[C@@H](CO)N4CCCCN(C(=O)C5CCC5)C[C@@H]34)cc2)cc1 | -0.8 | . | -56.0 | . | . | . | . | .
C[C@H](CO)N1C[C@H](C)[C@H](CN(C)C(=O)Nc2ccc(F)cc2)OCCCC[C@H](C)Oc2ccc(NC(=O)c3ccccc3)cc2C1=O | ? | -1.9 | -56.8 | 0.4 | 106.7* | 76.1 | -23.3 | 1.7
Cc1ccccc1S(=O)(=O)N1CCCCN2[C@H](C1)[C@@H](c1ccc(C#CCN(C)C)cc1)[C@@H]2CO | 38.2 | 0.3 | 1.5 | . | . | . | . | .
